pIC50: −log10 of the molar value.
Key:
[1] = target: T1, Angiotensin-converting enzyme 2 (Homo sapiens, UniProt Q9BYF1); experiment: Inhibition of recombinant human ACE2 using MCA-Tyr-Val-Ala-Asp-Ala-Pro-Lys(DNP)-OH as substrate preincubated for 15 mins followed by substrate addition and measured upto 15 mins by fluorescence assay
Sus scrofa [2] = organism: Sus scrofa; experiment: Inhibition of porcine heart malate dehydrogenase assessed as critical aggregation concentration preincubated for 5 min followed by nicotinamide adenine dinucleotide addition and monitered for 90 sec by spectrophotometric method; type: tissue-based
[3] = Inhibition of porcine heart malate dehydrogenase preincubated for 5 min followed by nicotinamide adenine dinucleotide addition and monitered for 90 sec by spectrophotometric method; type: tissue-based, Sus scrofa
Method in brief: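 Porcine heart MDH was used at 2 nM final in 50 mM KPi pH 7 at room temperature. Compound was added from 100× DMSO stock (1% DMSO final) and incubated 5 min. Reactions were followed 90 s spectrophotometrically, with initial rates divided by the negative-control rate. Concentration–response used three replicates per concentration to give IC50 and Hill slope.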

Sus scrofa [4] = organism: Sus scrofa; experiment: Inhibition of porcine heart malate dehydrogenase assessed as reduction in enzyme inhibition at 3 times IC50 preincubated for 5 min followed by nicotinamide adenine dinucleotide addition and monitered for 90 sec in presence of 0.01% Triton-X100 by spectrophotometric method relative to control; type: tissue-based; design: scale not given: the % may be the effect or the level left
Method in brief: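 After a 5 min room-temperature incubation, the rate was read over 90 s and compared with the negative control. The value is the percent change in inhibition with detergent; triplicate.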

[5] = Inhibition of SARS CoV2 C-terminal His6-tagged 3CL protease (3264 to 3569 residues) expressed in Escherichia coli BL21 DE3 using rr-K(MCA)-ATLQAIAS-K(DNP)-COOH preincubated for 1 hr followed by substrate addition and measured after 1 hr in presence of 0.05% Tween-20; design: species or system Severe acute respiratory syndrome coronavirus 2
Method in brief: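 Purified recombinant 3CL-Pro at 50 nM final with quenched fluorogenic peptide at 10 μM final (KM), in 20 mM Tris, 150 mM NaCl, 1 mM EDTA, 1 mM DTT, 0.05% Tween-20, pH 7.4. Drug and enzyme were preincubated 1 h at 37 °C, then substrate was added and fluorescence followed 1 h.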

[6] = Inhibition of SARS-Cov2 N-terminal full-length MBP-tagged 3CL protease expressed in Escherichia coli using DABCYL-KTSAVLQSGFRKME-EDANS as substrate preincubated for 30 mins followed by substrate addition and measured after 3 hrs by fluorescence assay; design: species or system Severe acute respiratory syndrome coronavirus 2
[7] = Inhibition of SARS-COV2 N-terminal MBP-tagged 3CL protease using DABCYL-KTSAVLQSGFRKME-EDANS as substrate measured upto 30 mins by FRET assay; design: species or system Severe acute respiratory syndrome coronavirus 2
[8] = target: T1, Angiotensin-converting enzyme 2; experiment: Inhibition of recombinant SARS-COV2 His-tagged S-RBD binding to recombinant human ACE2 expressed in HEK293T cells incubated for 0.5 hrs by alpha screen assay; type: cell-based
[9] = Inhibition of SARS-COV2 main protease; design: species or system Severe acute respiratory syndrome coronavirus 2

T1 sequence (Q9BYF1 whole entry): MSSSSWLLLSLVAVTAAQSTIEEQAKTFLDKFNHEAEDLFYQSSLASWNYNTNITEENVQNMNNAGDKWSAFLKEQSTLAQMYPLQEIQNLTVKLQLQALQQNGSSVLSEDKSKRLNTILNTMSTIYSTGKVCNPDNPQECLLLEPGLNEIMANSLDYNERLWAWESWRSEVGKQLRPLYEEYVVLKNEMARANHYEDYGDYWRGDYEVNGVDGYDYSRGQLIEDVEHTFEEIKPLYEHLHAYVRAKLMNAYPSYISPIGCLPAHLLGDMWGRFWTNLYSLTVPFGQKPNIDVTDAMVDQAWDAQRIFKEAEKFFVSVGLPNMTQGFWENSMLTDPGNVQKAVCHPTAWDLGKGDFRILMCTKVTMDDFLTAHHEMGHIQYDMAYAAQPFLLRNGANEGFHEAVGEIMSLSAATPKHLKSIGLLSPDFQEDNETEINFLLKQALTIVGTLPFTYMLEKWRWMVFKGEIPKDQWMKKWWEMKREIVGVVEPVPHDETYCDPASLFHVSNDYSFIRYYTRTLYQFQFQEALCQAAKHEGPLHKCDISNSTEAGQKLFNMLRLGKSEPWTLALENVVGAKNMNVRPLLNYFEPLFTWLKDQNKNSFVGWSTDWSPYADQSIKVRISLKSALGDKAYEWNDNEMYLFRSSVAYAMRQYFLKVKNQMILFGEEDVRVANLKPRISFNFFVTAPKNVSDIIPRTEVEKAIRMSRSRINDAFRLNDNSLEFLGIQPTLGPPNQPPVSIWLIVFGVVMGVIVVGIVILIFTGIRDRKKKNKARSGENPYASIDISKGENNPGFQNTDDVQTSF

C[C@@H](NCCCc1cccc(C(F)(F)F)c1)c1cccc2ccccc12 gave a pIC50 [1] of 4.55, a CAC (Sus scrofa [2]) of 53 µM and a pIC50 [3] of 4.13. For the same molecule, the Activity (Sus scrofa [4]) was 81%.

In the case of COc1ccc(-c2ccc3cc(C(=O)O)ccc3c2)cc1C12CC3CC(CC(C3)C1)C2, the CAC (Sus scrofa [2]) was 9.2 µM, the pIC50 [3] was 4.85 and the Activity (Sus scrofa [4]) was 77%.

In the case of O=C(O)c1cccc(CN2C(=O)/C(=C(\c3ccccc3)c3ccc(Cl)cc3)c3ccccc32)c1, the pIC50 [5] was less than 3.70, the CAC (Sus scrofa [2]) was 49 µM and the pIC50 [6] was 4.45. It also gave a pIC50 [3] of 4.62 and an Activity (Sus scrofa [4]) of 22%.

Work on C/C(=C\c1ccc(C(=O)O)cc1)c1ccc2c(c1)C(C)(C)CCC2(C)C yielded a pIC50 [5] of less than 3.70, a CAC (Sus scrofa [2]) of 5.2 µM and a pIC50 [6] of 4.45. The pIC50 [3] was 5.36 and the Activity (Sus scrofa [4]) was 83%.

With O=C(O)c1ccc(N2C(=O)/C(=C\c3ccc(-c4ccc([N+](=O)[O-])cc4)o3)C=C2c2ccccc2)cc1 the pIC50 [5] was 4.00, the CAC (Sus scrofa [2]) was 6.2 µM and the pIC50 [7] was 4.74. It also gave a pIC50 [3] of 6.44 and an Activity (Sus scrofa [4]) of 75%.

CC(C)=CC[C@@H](O)C1=CC(=O)c2c(O)ccc(O)c2C1=O showed a CAC (Sus scrofa [2]) of 7.7 µM and an Activity (Sus scrofa [4]) of 92%.

Molecule Cc1c(-c2ccc(O)cc2)n(Cc2ccc(OCCN3CCCCCC3)cc2)c2ccc(O)cc12 has an Activity (Sus scrofa [4]) of 70%.

With O=C1c2c(O)cccc2Cc2cccc(O)c21 [ANTHRALIN] the CAC (Sus scrofa [2]) was 4.5 µM, the pIC50 [3] was 5.60 and the Activity (Sus scrofa [4]) was 93%.

Work on c1ccc(-c2ccc(C(c3ccccc3)n3ccnc3)cc2)cc1 (stereo unspecified) [BIFONAZOLE] yielded a pIC50 [3] of 4.77.

CC(C)(C)[C@H]1CC[C@H](CC2=C(O)C(=O)c3ccccc3C2=O)CC1 [BUPARVAQUONE] showed a CAC (Sus scrofa [2]) of 32 µM, a pIC50 [3] of 5.09 and an Activity (Sus scrofa [4]) of 90%.

Oc1c(I)cc(Cl)c2cccnc12 [CLIOQUINOL] gave a pIC50 [3] of 5.37 and an Activity (Sus scrofa [4]) of 57%.

COc1c2ccc(-c3ccccc3)oc-2cc(=O)c1C [DRACORHODIN] showed a CAC (Sus scrofa [2]) of 22 µM, a pIC50 [3] of 5.11 and an Activity (Sus scrofa [4]) of 86%.

Cc1cc(O)c2c(c1)C(=O)c1cc(O)cc(O)c1C2=O [EMODIN] showed a CAC (Sus scrofa [2]) of 6 µM and a pIC50 [3] of 4.90.

In the case of Cc1cc(-c2ccc(/N=N/c3ccc4c(S(=O)(=O)O)cc(S(=O)(=O)O)c(N)c4c3O)c(C)c2)ccc1/N=N/c1ccc2c(S(=O)(=O)O)cc(S(=O)(=O)O)c(N)c2c1O [EVANS BLUE], the pIC50 [3] was 8.00 and the Activity (Sus scrofa [4]) was 64%.

Molecule Cc1cc2c(C(C)C)c(O)c(O)c(C=O)c2c(O)c1-c1c(C)cc2c(C(C)C)c(O)c(O)c(C=O)c2c1O [GOSSYPOL] has a pIC50 [5] of less than 3.70, a CAC (Sus scrofa [2]) of 34 µM and a pIC50 [6] of 4.40. The pIC50 [3] was 6.09 and the Activity (Sus scrofa [4]) was 92%.

Molecule O=C1C=C2CC3(O)COc4c(ccc(O)c4O)C3=C2C=C1O (stereo unspecified) [HEMATEIN] has a pIC50 [5] of less than 3.70, a CAC (Sus scrofa [2]) of 123 µM and a pIC50 [8] of 5.00. The pIC50 [3] was 5.12 and the Activity (Sus scrofa [4]) was 24%.

With Cc1cc(O)c2c(=O)c3c(O)cc(O)c4c5c(O)cc(O)c6c(=O)c7c(O)cc(C)c8c1c2c(c34)c(c78)c65 [HYPERICIN] the CAC (Sus scrofa [2]) was 0.3 µM, the pIC50 [9] was 4.71 and the pIC50 [3] was 6.82. It also gave an Activity (Sus scrofa [4]) of 83%.

For COC(=O)C1=C(C)NC(C)=C(C(=O)OC(C)(C)CN(C)CCC(c2ccccc2)c2ccccc2)C1c1cccc([N+](=O)[O-])c1 (stereo unspecified) [LERCANIDIPINE], the pIC50 [5] was less than 3.70, the CAC (Sus scrofa [2]) was 4 µM and the pIC50 [3] was 5.66. It also gave an Activity (Sus scrofa [4]) of 95%.

COC(=O)C1=C(C)NC(C)=C(C(=O)OCCN2CCN(C(c3ccccc3)c3ccccc3)CC2)C1c1cccc([N+](=O)[O-])c1 (stereo unspecified) [MANIDIPINE 6300] showed a pIC50 [5] of less than 4.00, a CAC (Sus scrofa [2]) of 2.8 µM and a pIC50 [3] of 5.70. For the same molecule, the Activity (Sus scrofa [4]) was 92%.

For O=c1c(O)c(-c2cc(O)c(O)c(O)c2)oc2cc(O)cc(O)c12 [MYRICETIN], the CAC (Sus scrofa [2]) was 7.4 µM and the pIC50 [8] was 5.00.

Molecule Brc1c(Br)c(Br)c2[nH]nnc2c1Br [TETRABROMOBENZOTRIAZOLE] has a pIC50 [7] of 5.40, a pIC50 [3] of 4.84 and an Activity (Sus scrofa [4]) of 61%.

For Cc1c(C)c2c(c(C)c1O)CCC(C)(CCCC(C)CCCC(C)CCCC(C)C)O2 (stereo not drawn) [alpha-TOCHOPHEROL], the CAC (Sus scrofa [2]) was 1.5 µM, the pIC50 [3] was 7.10 and the Activity (Sus scrofa [4]) was 69%.
